Tests used:
Type in all cases: ADME, organism-based
[1] = Pharmacokinetic parameter in Male Wistar rats at 10 mg/kg oral administration.; set-up: dose 10 mg/kg, route oral; conditions: rat, in vivo
How it was run: (§1)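 Male Wistar rats; oral arm fasted 14 h, dosed as suspension in 0.25% CMC; IV arm given via tail vein in DMSO 6.6%/Cremophor ELP 6.6%/ethanol 3.3%/saline 83.3%. Retro-orbital blood drawn at 0.05, 0.5, 1, 2, 4, 6, 8, 10 and 21 h. Parameters include AUC0-∞, Cmax, Tmax, Kel, T1/2, Vd, Cl, f. Mean ± SD, n = 4.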

[2] = (§2) Pharmacokinetic parameter in Male Wistar rats at 3 mg/kg intravenous administration.; set-up: dose 3 mg/kg, route intravenous; conditions: rat, in vivo; how it was run: as §1
Rattus norvegicus = assay: as §2; set-up: dose 3 mg/kg, route intravenous; conditions: in vivo; how it was run: as §1

AUC [1]: 71.4 µg·h/mL | Cmax [1]: 17.2 µg/mL | Tmax [1]: 1.5 h | bioavailability [1]: 77% | half-life [1]: 2.81 h | k el [1]: 6.94e-05 s⁻¹ | AUC [2]: 27.8 µg·h/mL | Cmax [2]: 18.3 µg/mL | clearance [2]: 0.355 mL/min | half-life [2]: 4.69 h | k el [2]: 4.17e-05 s⁻¹ | Vd (Rattus norvegicus): 36.92 mL
Structure (SMILES): CCO[C@@H](Cc1ccc(OCCN2c3ccccc3Oc3ccccc32)cc1)C(=O)O [RAGAGLITAZAR]
